Measured values from ChEMBL document CHEMBL4477235, “Evolution of a Novel, Orally Bioavailable Series of PI3Kδ Inhibitors from an Inhaled Lead for the Treatment of Respiratory Disease” (J Med Chem, 2016).
Several values for one entry are separate records, joined by “and”; a condition that tells them apart may be missing. Equal entries are not always repeated. Activity calls are given as the source filed them. The calls are words filed in the database; no cut-off is given here.

Columns and labels:
Aurora kinase A = Aurora kinase A (Homo sapiens, UniProt O14965); test: Inhibition of Aurora A (unknown origin)
Rattus norvegicus = test: Anti-inflammatory activity in Brown Norway rat acute OVA model of TH2-driven lung inflammation assessed as protection against eosinophil recruitment in bronchoalveolar lavage fluid at 9 mg/kg, po pretreated for 30 mins followed by OVA challenge by DAPI staining based flow cytometry; format: functional, organism-based
Summary of the method: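 Male Brown Norway rats (250–300 g) sensitized i.p. with 10 μg OVA plus 20 mg Al(OH)₃ on days 1 and 7. Oral compound given 30 min before intratracheal OVA challenge on day 21 or 28, under isoflurane. BAL taken 48 h post-challenge. Leucocytes counted by flow cytometry, gated on FSC/SSC, with DAPI+ dead cells excluded.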

Sphingosine kinase 1 = Sphingosine kinase 1 (Homo sapiens, UniProt Q9NYA1); test: Inhibition of SPHK1 (unknown origin)
[1] = Fraction unbound in Brown Norway rat acute OVA model of TH2-driven lung inflammation at 9 mg/kg, po pretreated for 30 mins followed by OVA challenge measured 1 hr post dose by HPLC analysis; format: ADME, organism-based; details: in vivo
Summary of the method: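 Unbound concentration at 1 h post-dose estimated by an internal algorithm from binding to HPLC columns coated with HSA and α-glycoprotein.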

[2] = target: Inhibitor of nuclear factor kappa-B kinase subunit beta (Homo sapiens, UniProt O14920); test: Inhibition of IKK2 (unknown origin)
[3] = target: T1, Phosphatidylinositol 4,5-bisphosphate 3-kinase catalytic subunit delta isoform (Homo sapiens, UniProt O00329)
T1 sequence (O00329 whole entry): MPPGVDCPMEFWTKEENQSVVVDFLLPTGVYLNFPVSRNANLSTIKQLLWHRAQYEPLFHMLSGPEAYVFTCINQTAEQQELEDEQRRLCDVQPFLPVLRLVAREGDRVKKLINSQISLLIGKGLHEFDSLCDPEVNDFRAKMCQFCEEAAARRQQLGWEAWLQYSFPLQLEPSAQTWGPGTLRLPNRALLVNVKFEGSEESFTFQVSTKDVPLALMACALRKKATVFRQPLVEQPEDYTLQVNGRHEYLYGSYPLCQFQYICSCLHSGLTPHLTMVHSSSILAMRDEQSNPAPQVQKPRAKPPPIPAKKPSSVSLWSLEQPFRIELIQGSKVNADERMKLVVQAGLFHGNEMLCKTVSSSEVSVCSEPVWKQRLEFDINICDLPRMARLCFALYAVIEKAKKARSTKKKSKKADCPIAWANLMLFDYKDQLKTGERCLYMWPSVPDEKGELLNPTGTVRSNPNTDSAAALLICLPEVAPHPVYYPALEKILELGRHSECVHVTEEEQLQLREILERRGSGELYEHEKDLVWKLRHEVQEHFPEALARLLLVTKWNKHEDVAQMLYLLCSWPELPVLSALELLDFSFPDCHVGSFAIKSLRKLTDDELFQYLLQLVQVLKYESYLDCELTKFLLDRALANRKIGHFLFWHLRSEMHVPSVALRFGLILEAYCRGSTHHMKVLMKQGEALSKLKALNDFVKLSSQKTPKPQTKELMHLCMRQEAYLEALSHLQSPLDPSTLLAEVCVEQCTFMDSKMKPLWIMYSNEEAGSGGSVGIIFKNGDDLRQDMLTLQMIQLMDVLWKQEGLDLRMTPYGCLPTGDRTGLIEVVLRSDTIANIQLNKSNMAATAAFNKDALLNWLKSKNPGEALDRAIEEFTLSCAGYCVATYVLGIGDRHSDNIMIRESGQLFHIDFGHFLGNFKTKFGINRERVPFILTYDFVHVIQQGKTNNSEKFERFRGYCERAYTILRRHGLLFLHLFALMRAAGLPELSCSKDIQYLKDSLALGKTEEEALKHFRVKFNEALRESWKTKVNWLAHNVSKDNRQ

[4] = target: Serine/threonine-protein kinase mTOR (Homo sapiens, UniProt P42345); test: Inhibition of FRAP1 (unknown origin)
[5] = Half life in Brown Norway rat acute OVA model of TH2-driven lung inflammation at 9 mg/kg, po pretreated for 30 mins followed by OVA challenge; format: ADME, organism-based; details: in vivo
[6] = target: Phosphatidylinositol 4-kinase type 2-alpha (Homo sapiens, UniProt Q9BTU6); test: Inhibition of PI4K2A (unknown origin)
[7] = target: Tyrosine-protein kinase SYK (Homo sapiens, UniProt P43405); test: Inhibition of SYK (unknown origin)
[8] = AUC(infinity) in Brown Norway rat acute OVA model of TH2-driven lung inflammation at 9 mg/kg, po pretreated for 30 mins followed by OVA challenge; format: ADME, organism-based; set-up: dose 9 mg/kg, route oral, time infinity; details: in vivo
Summary of the method: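 Male Brown Norway rats weighing 250–300 g were sensitised intraperitoneally with 10 μg OVA plus 20 mg Al(OH)₃ in 1 mL on days 1 and 7. On day 21 or 28 they were challenged intratracheally with 0.2 mL OVA under isoflurane. Compound was dosed orally 30 min before challenge. Blood exposure was measured in the same animals, with the 1 h post-dose concentration also recorded.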

[9] = Drug uptake in blood of Brown Norway rat acute OVA model of TH2-driven lung inflammation at 9 mg/kg, po pretreated for 30 mins followed by OVA challenge measured 1 hr post dose; format: ADME, organism-based; details: read-out: Drug uptake
Summary of the method: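 Sensitized Brown Norway rats given oral compound 30 min before intratracheal OVA challenge. Blood concentration taken 1 h after dosing, i.e. 30 min after challenge.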

[10] = target: Leucine-rich repeat serine/threonine-protein kinase 2 (Homo sapiens, UniProt Q5S007); test: Inhibition of LRRK2 (unknown origin)
[11] = target: Tyrosine-protein kinase Lck (Homo sapiens, UniProt P06239); test: Inhibition of LCK (unknown origin)
[12] = Drug uptake in Wistar Han rat blood at 1 mg/kg measured 1 hr post dose; format: ADME, organism-based; details: read-out: Drug uptake
[13] = target: Diacylglycerol kinase zeta (Homo sapiens, UniProt Q13574); test: Inhibition of DAGK zeta (unknown origin)
Homo sapiens [14] = organism: Homo sapiens; test: Selectivity ratio of IC50 for PI3Kgamma (unknown origin) to IC50 for PI3Kdelta (unknown origin)
Summary of the method: (§1)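 Ratio of each isoform's HTRF IC50 to the PI3Kδ HTRF IC50. Enzymes were preincubated 15 min with 4-fold compound dilutions in HEPES pH 7.0, MgCl2, DTT buffer. […] PIP2 was 5 µM for δ and 8 µM for α/β/γ. 60 min reaction, then EDTA quench with GRP-1 PH domain/APC/Eu detection. Four-parameter fit.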

[15] = Clearance in rat liver microsomes at 0.5 uM measured up to 30 mins by LC-MS/MS analysis; format: ADME, Microsome; details: 0.5 h
Summary of the method: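 Rat liver microsomes (0.5 mg protein/mL) prewarmed 10 min at 37 °C, started with NADPH regeneration system. Final compound 0.5 μM. Sampled at 0, 3, 6, 12 and 30 min into acetonitrile with internal standard. Peak area ratios by LC–MS/MS fitted to log-linear decline. Clearance scaled by protein concentration, incubation volume and 52.5 mg microsomal protein/g liver.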

[16] = target: DNA-dependent protein kinase catalytic subunit (Homo sapiens) (UniProt P78527); test: Inhibition of DNA-PK (unknown origin)
Homo sapiens [17] = organism: Homo sapiens; test: Selectivity ratio of IC50 for PI3Kalpha (unknown origin) to IC50 for PI3Kdelta (unknown origin); summary of the method: as §1

Chain of Aurora kinase A (O14965 whole entry): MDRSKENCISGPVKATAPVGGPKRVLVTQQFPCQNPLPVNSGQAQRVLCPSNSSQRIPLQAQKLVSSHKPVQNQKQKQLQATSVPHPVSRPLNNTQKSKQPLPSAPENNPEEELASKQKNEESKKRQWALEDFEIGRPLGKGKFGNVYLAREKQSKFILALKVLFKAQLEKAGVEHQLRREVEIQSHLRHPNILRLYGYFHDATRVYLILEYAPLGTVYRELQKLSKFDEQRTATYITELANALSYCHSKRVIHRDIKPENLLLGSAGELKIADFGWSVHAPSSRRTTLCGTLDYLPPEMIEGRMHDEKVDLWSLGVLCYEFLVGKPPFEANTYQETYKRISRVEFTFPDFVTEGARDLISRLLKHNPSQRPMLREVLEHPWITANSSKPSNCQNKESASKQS
Chain of Inhibitor of nuclear factor kappa-B kinase subunit beta (O14920 whole entry, canonical isoform): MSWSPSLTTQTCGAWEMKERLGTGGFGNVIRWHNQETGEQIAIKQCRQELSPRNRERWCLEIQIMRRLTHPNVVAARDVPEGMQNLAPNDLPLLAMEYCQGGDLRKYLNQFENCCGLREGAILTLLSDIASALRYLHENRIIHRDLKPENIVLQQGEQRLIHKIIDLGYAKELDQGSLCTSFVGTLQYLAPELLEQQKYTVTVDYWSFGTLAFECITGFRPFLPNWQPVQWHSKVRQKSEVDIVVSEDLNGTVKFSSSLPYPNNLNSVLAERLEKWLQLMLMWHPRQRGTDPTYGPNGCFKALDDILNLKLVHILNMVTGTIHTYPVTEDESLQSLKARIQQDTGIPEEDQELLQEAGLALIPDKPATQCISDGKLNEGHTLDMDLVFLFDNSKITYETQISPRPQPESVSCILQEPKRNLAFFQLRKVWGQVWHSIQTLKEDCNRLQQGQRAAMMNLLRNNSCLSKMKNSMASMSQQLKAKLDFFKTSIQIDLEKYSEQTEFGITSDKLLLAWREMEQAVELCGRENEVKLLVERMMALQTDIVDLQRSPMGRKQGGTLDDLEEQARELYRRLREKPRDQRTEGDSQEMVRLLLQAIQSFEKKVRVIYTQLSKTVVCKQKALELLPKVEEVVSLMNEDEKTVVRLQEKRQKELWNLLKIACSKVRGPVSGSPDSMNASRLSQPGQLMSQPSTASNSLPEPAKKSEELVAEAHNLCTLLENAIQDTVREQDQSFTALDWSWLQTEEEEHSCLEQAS
Chain of Leucine-rich repeat serine/threonine-protein kinase 2 (Q5S007 whole entry): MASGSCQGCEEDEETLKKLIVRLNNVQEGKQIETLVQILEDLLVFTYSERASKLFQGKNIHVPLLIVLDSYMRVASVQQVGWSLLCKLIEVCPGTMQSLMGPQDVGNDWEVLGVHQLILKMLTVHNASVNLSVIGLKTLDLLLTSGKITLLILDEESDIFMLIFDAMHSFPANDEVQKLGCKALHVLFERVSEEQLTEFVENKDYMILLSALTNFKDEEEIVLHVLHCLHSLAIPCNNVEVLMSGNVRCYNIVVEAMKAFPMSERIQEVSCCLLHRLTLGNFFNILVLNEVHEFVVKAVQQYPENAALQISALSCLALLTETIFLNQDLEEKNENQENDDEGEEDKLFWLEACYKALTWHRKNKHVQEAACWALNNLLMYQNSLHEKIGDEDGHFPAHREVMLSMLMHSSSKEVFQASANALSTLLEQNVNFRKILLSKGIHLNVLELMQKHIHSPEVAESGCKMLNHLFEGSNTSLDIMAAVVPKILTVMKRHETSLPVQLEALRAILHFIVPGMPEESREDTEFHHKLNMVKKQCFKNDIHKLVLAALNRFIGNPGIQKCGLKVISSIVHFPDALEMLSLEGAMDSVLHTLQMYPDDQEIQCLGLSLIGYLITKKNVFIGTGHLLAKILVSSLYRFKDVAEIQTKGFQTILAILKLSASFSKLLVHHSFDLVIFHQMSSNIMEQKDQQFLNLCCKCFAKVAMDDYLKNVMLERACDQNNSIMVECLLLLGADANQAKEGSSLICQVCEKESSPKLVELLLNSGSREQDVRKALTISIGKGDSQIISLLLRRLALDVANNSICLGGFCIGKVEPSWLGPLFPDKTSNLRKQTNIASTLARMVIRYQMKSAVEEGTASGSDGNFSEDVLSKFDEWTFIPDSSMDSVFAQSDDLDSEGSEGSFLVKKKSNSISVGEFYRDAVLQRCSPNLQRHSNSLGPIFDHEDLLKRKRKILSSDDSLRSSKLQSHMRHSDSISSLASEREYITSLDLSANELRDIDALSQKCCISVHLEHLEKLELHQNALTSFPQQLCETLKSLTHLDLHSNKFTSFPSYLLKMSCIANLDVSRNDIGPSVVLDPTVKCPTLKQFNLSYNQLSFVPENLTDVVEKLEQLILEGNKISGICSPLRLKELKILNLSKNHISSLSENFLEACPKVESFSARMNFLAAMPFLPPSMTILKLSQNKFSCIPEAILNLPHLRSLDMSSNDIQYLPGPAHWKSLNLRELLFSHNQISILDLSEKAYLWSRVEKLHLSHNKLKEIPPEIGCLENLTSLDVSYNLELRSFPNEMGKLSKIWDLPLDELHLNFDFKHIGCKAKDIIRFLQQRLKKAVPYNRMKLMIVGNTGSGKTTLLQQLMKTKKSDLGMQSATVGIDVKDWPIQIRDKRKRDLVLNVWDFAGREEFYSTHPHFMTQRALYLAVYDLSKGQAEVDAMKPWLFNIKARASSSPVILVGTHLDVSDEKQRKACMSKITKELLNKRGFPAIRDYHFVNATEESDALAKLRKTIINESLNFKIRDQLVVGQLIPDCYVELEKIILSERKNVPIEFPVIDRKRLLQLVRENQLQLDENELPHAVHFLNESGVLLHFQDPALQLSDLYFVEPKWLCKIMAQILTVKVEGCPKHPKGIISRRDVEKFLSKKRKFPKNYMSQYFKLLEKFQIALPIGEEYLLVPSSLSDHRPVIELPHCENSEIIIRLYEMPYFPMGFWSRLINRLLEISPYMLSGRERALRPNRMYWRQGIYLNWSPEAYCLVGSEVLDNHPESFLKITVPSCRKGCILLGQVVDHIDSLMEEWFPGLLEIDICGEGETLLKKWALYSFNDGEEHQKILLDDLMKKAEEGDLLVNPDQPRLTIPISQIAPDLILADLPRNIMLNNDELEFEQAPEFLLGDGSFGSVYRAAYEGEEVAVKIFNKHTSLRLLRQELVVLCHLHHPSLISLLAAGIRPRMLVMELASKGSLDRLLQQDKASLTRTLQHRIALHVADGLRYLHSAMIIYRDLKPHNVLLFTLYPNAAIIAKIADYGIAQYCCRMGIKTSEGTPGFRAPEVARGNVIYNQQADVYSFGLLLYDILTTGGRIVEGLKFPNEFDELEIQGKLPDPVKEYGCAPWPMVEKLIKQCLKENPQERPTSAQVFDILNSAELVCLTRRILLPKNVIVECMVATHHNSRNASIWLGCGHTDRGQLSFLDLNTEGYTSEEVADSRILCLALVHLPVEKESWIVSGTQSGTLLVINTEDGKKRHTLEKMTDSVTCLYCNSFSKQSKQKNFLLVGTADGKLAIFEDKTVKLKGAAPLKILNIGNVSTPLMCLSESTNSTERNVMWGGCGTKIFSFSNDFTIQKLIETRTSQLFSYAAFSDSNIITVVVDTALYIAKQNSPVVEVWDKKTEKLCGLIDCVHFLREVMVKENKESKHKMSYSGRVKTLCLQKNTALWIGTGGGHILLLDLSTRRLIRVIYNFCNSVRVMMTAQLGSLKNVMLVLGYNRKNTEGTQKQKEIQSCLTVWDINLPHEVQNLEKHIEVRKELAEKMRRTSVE
Chain of Sphingosine kinase 1 (Q9NYA1 whole entry): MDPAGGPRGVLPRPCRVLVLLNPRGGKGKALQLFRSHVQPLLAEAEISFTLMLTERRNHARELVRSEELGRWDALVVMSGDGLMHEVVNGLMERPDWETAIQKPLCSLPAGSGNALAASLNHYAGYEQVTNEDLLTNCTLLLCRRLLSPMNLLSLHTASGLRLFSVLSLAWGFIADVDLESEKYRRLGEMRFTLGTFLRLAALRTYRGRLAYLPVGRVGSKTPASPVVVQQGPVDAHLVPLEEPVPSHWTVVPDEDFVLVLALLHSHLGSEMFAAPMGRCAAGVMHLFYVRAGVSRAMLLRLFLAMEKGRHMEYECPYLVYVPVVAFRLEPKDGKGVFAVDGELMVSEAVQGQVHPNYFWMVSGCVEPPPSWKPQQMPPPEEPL
Chain of Tyrosine-protein kinase Lck (P06239 whole entry): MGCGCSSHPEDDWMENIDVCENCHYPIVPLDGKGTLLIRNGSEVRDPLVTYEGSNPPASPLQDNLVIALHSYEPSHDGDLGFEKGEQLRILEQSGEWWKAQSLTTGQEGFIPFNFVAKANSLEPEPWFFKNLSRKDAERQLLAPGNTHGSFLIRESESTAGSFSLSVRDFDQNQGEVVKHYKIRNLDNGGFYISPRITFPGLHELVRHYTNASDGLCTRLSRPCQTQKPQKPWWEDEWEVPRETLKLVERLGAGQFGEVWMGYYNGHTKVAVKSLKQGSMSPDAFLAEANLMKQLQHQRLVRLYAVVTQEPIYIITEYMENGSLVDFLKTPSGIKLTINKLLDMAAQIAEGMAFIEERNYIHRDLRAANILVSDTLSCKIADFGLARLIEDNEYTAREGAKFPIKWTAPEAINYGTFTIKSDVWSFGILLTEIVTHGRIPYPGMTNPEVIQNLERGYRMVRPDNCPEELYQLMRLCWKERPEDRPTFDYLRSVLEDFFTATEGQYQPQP
Chain of Phosphatidylinositol 4-kinase type 2-alpha (Q9BTU6 whole entry): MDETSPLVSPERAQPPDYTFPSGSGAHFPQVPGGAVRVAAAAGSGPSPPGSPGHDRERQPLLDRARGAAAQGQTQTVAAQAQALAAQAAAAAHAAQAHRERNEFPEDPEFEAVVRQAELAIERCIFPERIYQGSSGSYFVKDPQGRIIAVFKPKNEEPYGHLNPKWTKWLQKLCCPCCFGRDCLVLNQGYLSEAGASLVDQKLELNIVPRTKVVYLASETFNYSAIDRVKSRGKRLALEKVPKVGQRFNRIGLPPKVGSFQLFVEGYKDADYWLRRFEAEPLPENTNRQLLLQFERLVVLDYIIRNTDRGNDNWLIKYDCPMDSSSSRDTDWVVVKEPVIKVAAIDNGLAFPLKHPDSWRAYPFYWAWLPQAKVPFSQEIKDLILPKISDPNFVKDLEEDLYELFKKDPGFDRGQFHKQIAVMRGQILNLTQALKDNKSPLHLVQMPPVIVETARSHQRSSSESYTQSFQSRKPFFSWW

IC50 (Aurora kinase A): > 10 µM
IC50 (Sphingosine kinase 1): > 10 µM
Drug uptake(free) [1]: 0.22 µM
IC50 [2]: > 10 µM
IC50 [3]: 0.158 to 0.251 µM and 0.25 µM
IC50 [4]: > 10 µM
half-life [5]: 6.8 h
IC50 [6]: > 10 µM
IC50 [7]: > 10 µM
AUC(0-inf) [8]: 2620 ng·h/mL
concentration at 1 h [9]: 1270 nM
IC50 [10]: > 10 µM
IC50 [11]: > 10 µM
concentration at 1 h [12]: 520 nM
IC50 [13]: > 10 µM
Ratio IC50 (Homo sapiens [14]): 50
CLH [15]: < 0.5 mL/min/g
pIC50(app) [16]: 5.6
Ratio IC50 (Homo sapiens [17]): 25
Structure (SMILES): COc1ncc(-c2cc3c(c(NC(=O)CN4CCOCC4)c2)COC3)cc1NS(C)(=O)=O
Activity (Rattus norvegicus): inactive
